Reference: ChEMBL document CHEMBL4334460, “Madecassic Acid Derivatives as Potential Anticancer Agents: Synthesis and Cytotoxic Evaluation” (2019)
Active and inactive are the calls of the source. No cut-off for these calls is given here.

Legend:
CCRF-CEM [1] = experiment: Antiproliferative activity against human CCRF-CEM cells assessed as cell growth at 10 uM after 48 hrs by sulforhodamine B assay relative to control; type: functional; conditions: pooled result: one value given for 60 cell lines, strains, targets or settings, read-out: Activity
Summary of the method: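 NCI-60 one-dose screen: cells exposed to test compound at a single 10 μM concentration, viability after 48 h read by sulforhodamine B staining; value is growth percent versus negative control, with a time-zero cell control used to determine total cell growth.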

[2] = Selectivity ratio of GI50 for human Hs 578T cells to GI50 for human MCF7 cells; type: functional
COLO 205 [3] = experiment: Induction of cell cycle arrest in human COLO205 cells assessed as cell population at S phase at 10 uM after 48 hrs by PI/RNase staining based flow cytometry (reference value: 16.3%); type: functional
Summary of the method: (§1)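 COLO 205 cells grown at 37 °C, 5% CO2 in RPMI with 10% FBS and penicillin/streptomycin. Treated 48 h with 10 or 20 μM compound or DMSO vehicle. Cells trypsinized, fixed in ethanol 15 min on ice, stained with PI/RNase solution 40 min at 37 °C, then analysed by imaging cytometry. % cells per phase given as mean ± SD of three independent experiments.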

HCT-15 = experiment: Antiproliferative activity against human HCT15 cells assessed as growth inhibition after 48 hrs by sulforhodamine B assay; type: functional; conditions: HCT-15, 48 h
UO-31 = experiment: Antiproliferative activity against human UO31 cells assessed as growth inhibition after 48 hrs by sulforhodamine B assay; type: functional; conditions: UO-31, 48 h
Summary of the method: (§2)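 NCI-60 five-dose follow-up, run only when the one-dose screen indicated activity. Doses 100 μM down to 0.01 μM in log steps (0.01, 0.1, 1, 10, 100 μM). 48 h incubation with sulforhodamine B read-out. A time-zero cell control allowed calculation of GI50 from % growth vs concentration dose–response curves.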

CCRF-CEM [4] = experiment: Antiproliferative activity against human CCRF-CEM cells assessed as growth inhibition after 48 hrs by sulforhodamine B assay; type: functional; conditions: pooled result: one value given for 58 cell lines, strains, targets or settings
[5] = Selectivity ratio of GI50 for human RXF 393 cells to GI50 for human CAKi1 cells; type: functional
[6] = Selectivity ratio of GI50 for human Hs 578T cells to GI50 for human T47D cells; type: functional
[7] = Selectivity ratio of GI50 for human OVCAR5 cells to GI50 for human OVCAR4 cells; type: functional
COLO 205 [8] = experiment: Induction of cell cycle arrest in human COLO205 cells assessed as cell population at G2/M phase at 20 uM after 48 hrs by PI/RNase staining based flow cytometry (reference value: 18.6%); type: functional; summary of the method: as §1
COLO 205 [9] = experiment: Antiproliferative activity against human COLO205 cells assessed as growth inhibition after 48 hrs by sulforhodamine B assay; type: functional; conditions: COLO 205, 48 h
COLO 205 [10] = experiment: Induction of mitochondrial dysfunction in human COLO205 cells assessed as reduction in mitochondrial membrane potential by measuring shift in red to green fluorescence after 48 hrs by JC-1 staining based inverted microscopic analysis; type: functional, cell-based
Summary of the method: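 COLO 205 cells (5 × 10^5) grown on coverslips overnight, then treated 48 h with 10 or 20 μM compound or DMSO. Fresh medium with 4 μg/mL JC-1 added for 30 min at 37 °C. Cells washed twice and imaged immediately by inverted fluorescence microscopy (40× objective) at room temperature, scoring red aggregate vs green monomer fluorescence.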

COLO 205 [11] = experiment: Induction of cell cycle arrest in human COLO205 cells assessed as cell population at S phase at 20 uM after 48 hrs by PI/RNase staining based flow cytometry (reference value: 16.3%); type: functional; summary of the method: as §1
UACC-257 [12] = experiment: Antiproliferative activity against human UACC257 cells assessed as growth inhibition after 48 hrs by sulforhodamine B assay; type: functional; conditions: UACC-257, 48 h; summary of the method: as §2
UACC-257 [13] = experiment: Antiproliferative activity against human UACC257 cells assessed as reduction in cell viability after 48 hrs by SRB assay; type: functional; conditions: UACC-257, 48 h, read-out: LC50 (the source's name)
Summary of the method: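 NCI-60 five-dose testing at 100, 10, 1, 0.1 and 0.01 μM (log dilutions). After 48 h incubation, viability was read by sulforhodamine B staining. A time-zero cell control gave total growth per cell line. GI50, TGI and LC50 were calculated from % growth versus concentration curves.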

[14] = Selectivity ratio of GI50 for human Hs 578T cells to GI50 for human MDA-MB-468 cells; type: functional
COLO 205 [15] = experiment: Induction of cell cycle arrest in human COLO205 cells assessed as cell population at G2/M phase at 10 uM after 48 hrs by PI/RNase staining based flow cytometry (reference value: 18.6%); type: functional; summary of the method: as §1
SK-MEL-5 = experiment: Antiproliferative activity against human SK-MEL-5 cells assessed as growth inhibition after 48 hrs by sulforhodamine B assay; type: functional; conditions: SK-MEL-5, 48 h
COLO 205 [16] = experiment: Induction of cell cycle arrest in human COLO205 cells assessed as cell population at G0/G1 phase at 10 uM after 48 hrs by PI/RNase staining based flow cytometry (reference value: 63.8%); type: functional; summary of the method: as §1
COLO 205 [17] = experiment: Induction of cell cycle arrest in human COLO205 cells assessed as cell population at G0/G1 phase at 20 uM after 48 hrs by PI/RNase staining based flow cytometry (reference value: 63.8%); type: functional; summary of the method: as §1
[18] = Selectivity ratio of GI50 for human NCI-H226 cells to GI50 for human NCI-H23 cells; type: functional
[19] = Selectivity ratio of GI50 for human NCI-H226 cells to GI50 for human NCI-H460 cells; type: functional
COLO 205 [20] = experiment: Induction of cell cycle arrest in human COLO205 cells assessed as increase in accumulation of cells at G2/M phase at 2 uM after 24 hrs by PI/RNase staining based flow cytometry (reference value: 18.6%); type: functional
Summary of the method: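 Positive-control arm of the COLO 205 cell-cycle assay: nocodazole 2 μM for 24 h. Culture conditions as above (RPMI, 10% FBS, 37 °C, 5% CO2). Ethanol-fixed cells stained with PI/RNase 40 min at 37 °C and analysed by imaging cytometry for phase distribution. Three independent experiments.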

| SMILES | GI50 (HCT-15) [µM] | GI50 (CCRF-CEM [4]) [µM] | growth at 10 µM (CCRF-CEM [1]) [%] | GI50 (UO-31) [µM] | further results |
| --- | --- | --- | --- | --- | --- |
| COC(=O)[C@]12CC[C@@H](C)[C@H](C)[C@H]1C1=CC[C@@H]3[C@@]4(C)C[C@@H](O)[C@H](O)[C@@]5(C)COC(=C45)C[C@@]3(C)[C@]1(C)CC2 |  |  | 85.8 |  |  |
| COC(=O)[C@]12CC[C@@H](C)[C@H](C)[C@H]1C1=CC(=O)[C@@H]3[C@@]4(C)C[C@@H](O)[C@H](O)[C@@]5(C)COC(=C45)C[C@@]3(C)[C@]1(C)CC2 |  |  | 51.5 |  |  |
| COC(=O)[C@]12CC[C@@H](C)[C@H](C)[C@H]1C1=CC[C@@H]3[C@@]4(C)CC(=O)[C@H](OC(=O)c5ccco5)[C@@]5(C)COC(=C45)C[C@@]3(C)[C@]1(C)CC2 | 0.5 | 2.3 | 27.2 | 1.7 | RatioGI50 [2]: >100; Activity (COLO 205 [3]): 3.8%; RatioGI50 [5]: >50; RatioGI50 [6]: >100; RatioGI50 [7]: >50; Activity (COLO 205 [8]): 6.2%; TGI (COLO 205 [9]): 3 µM; Activity (COLO 205 [10]): Dose-dependent effect; Activity (COLO 205 [11]): 3.3%; TGI (UACC-257 [12]): 3 µM; CC50 (UACC-257 [13]): 50.1 µM; RatioGI50 [14]: >100; Activity (COLO 205 [15]): 6.6%; TGI (SK-MEL-5): 2.6 µM; Activity (COLO 205 [16]): 88.4%; Activity (COLO 205 [17]): 89.1%; RatioGI50 [18]: >50; RatioGI50 [19]: >100 |
| COC(=O)[C@]12CC[C@@H](C)[C@H](C)[C@H]1C1=CC[C@@H]3[C@@]4(C)C[C@@H](OC(C)=O)[C@H](OC(C)=O)[C@@](C)(COC(C)=O)[C@@H]4[C@H](O)C[C@@]3(C)[C@]1(C)CC2 | 1.7 | 1.7 | 8 | 1.7 |  |
| COC(=O)[C@]12CC[C@@H](C)[C@H](C)[C@H]1C1=CC[C@@H]3[C@@]4(C)CC(=O)[C@H](OC(=O)/C=C/c5ccccc5)[C@@]5(C)COC(=C45)C[C@@]3(C)[C@]1(C)CC2 |  |  | 78.2 |  |  |
| COC(=O)[C@]12CC[C@@H](C)[C@H](C)[C@H]1C1=CC(=O)[C@@H]3[C@@]4(C)C[C@@H](OC(C)=O)[C@H](OC(C)=O)[C@@](C)(COC(C)=O)[C@@H]4C(=O)C[C@@]3(C)[C@]1(C)CC2 |  |  | 45.8 |  |  |
| COC(=O)[C@]12CC[C@@H](C)[C@H](C)[C@H]1C1=CC[C@@H]3[C@@]4(C)C=C(O)C(=O)C(C)=C4C(=O)C[C@@]3(C)[C@]1(C)CC2 |  |  | 67.8 |  |  |
| COC(=O)[C@]12CC[C@@H](C)[C@H](C)[C@H]1C1=CC[C@@H]3[C@@]4(C)C[C@@H](OC(=O)/C=C/c5ccccc5)[C@H](O)[C@@](C)(CO)[C@@H]4[C@H](O)C[C@@]3(C)[C@]1(C)CC2 | 2.4 | 2.4 | -4.8 | 2.4 |  |
| COC(=O)[C@]12CC[C@@H](C)[C@H](C)[C@H]1C1=CC[C@@H]3[C@@]4(C)C[C@@H](O)[C@H](O)[C@@](C)(CO)C4=CC[C@@]3(C)[C@]1(C)CC2 | 17 | 17 | -55.4 | 17 |  |
| COC(=O)Nc1nc2cc(C(=O)c3cccs3)ccc2[nH]1 |  |  |  |  | Activity (COLO 205 [20]): Active |
| C[C@H]1[C@H](C)CC[C@]2(C(=O)O)CC[C@]3(C)C(=CC[C@@H]4[C@@]5(C)C[C@@H](O)[C@H](O)[C@@](C)(CO)[C@@H]5[C@H](O)C[C@]43C)[C@H]12 [MADECASSIC ACID] |  |  | 99.2 |  |  |

Second part, led by results:

| GI50 (HCT-15) [µM] | GI50 (CCRF-CEM [4]) [µM] | SMILES | growth at 10 µM (CCRF-CEM [1]) [%] | GI50 (UO-31) [µM] | further results |
| --- | --- | --- | --- | --- | --- |
| 8.9 | 8.9 | COC(=O)[C@]12CC[C@@H](C)[C@H](C)[C@H]1C1=CC[C@@H]3[C@@]4(C)C=C(O)C(=O)[C@@]5(C)COC(=C54)C[C@@]3(C)[C@]1(C)CC2 | -58.9 | 8.9 |  |
| 12 | 12 | COC(=O)[C@]12CC[C@@H](C)[C@H](C)[C@H]1C1=CC[C@@H]3[C@@]4(C)C=C(O)C(=O)C(C)=C4CC[C@@]3(C)[C@]1(C)CC2 | 31.7 | 12 |  |
| 10 | 10 | COC(=O)[C@]12CC[C@@H](C)[C@H](C)[C@H]1C1=CC[C@@H]3[C@@]4(C)CC(=O)[C@H](O)[C@@](C)(CO)[C@@H]4C(=O)C[C@@]3(C)[C@]1(C)CC2 | -22.4 | 10 |  |
| 11 | 11 | COC(=O)[C@]12CC[C@@H](C)[C@H](C)[C@H]1C1=CC[C@@H]3[C@@]4(C)C[C@@H](OC(C)=O)[C@H](O)[C@@](C)(CO)[C@@H]4[C@H](O)C[C@@]3(C)[C@]1(C)CC2 | -79.2 | 11 |  |
| 4.9 | 4.9 | COC(=O)[C@]12CC[C@@H](C)[C@H](C)[C@H]1C1=CC[C@@H]3[C@@](C)(CC#N)C4=C(C[C@@]3(C)[C@]1(C)CC2)OC[C@]4(C)C=O | -18.1 | 4.9 |  |
| 12.9 | 12.9 | COC(=O)[C@]12CC[C@@H](C)[C@H](C)[C@H]1C1=CC[C@@H]3[C@@]4(C)C[C@@H](O)[C@H](O)[C@@](C)(CO)[C@@H]4[C@H](O)C[C@@]3(C)[C@]1(C)CC2 | -54.1 | 12.9 |  |
| 6.6 | 6.6 | COC(=O)[C@]12CC[C@@H](C)[C@H](C)[C@H]1C1=CC[C@@H]3[C@@]4(C)C/C(=N\O)[C@H](O)[C@@]5(C)COC(=C45)C[C@@]3(C)[C@]1(C)CC2 | -76.9 | 6.6 |  |
| 2.3 | 2.3 | COC(=O)[C@]12CC[C@@H](C)[C@H](C)[C@H]1C1=CC[C@@H]3[C@@]4(C)C[C@@H](OC(=O)c5ccco5)[C@H](O)[C@@](C)(CO)[C@@H]4[C@H](O)C[C@@]3(C)[C@]1(C)CC2 | -83 | 2.3 |  |
| 18.2 | 18.2 | COC(=O)[C@]12CC[C@@H](C)[C@H](C)[C@H]1C1=CC[C@@H]3[C@@]4(C)CC(=O)[C@H](O)[C@@]5(C)COC(=C45)C[C@@]3(C)[C@]1(C)CC2 | -62.9 | 18.2 |  |
